Results: paper PMC4449736 (Science translational medicine, 2015)
Structures can show the parent of a compound that is named as a salt.

How the values were obtained:
[1] = human studies, data limited; cited from earlier work
UGT1A1, UGT1A9 = conditions: hepatic glucuronidation pathway; cited from earlier work
[2] = assay type: in vivo, rhesus macaques (Macaca mulatta)
[3] = test system: simian-human immunodeficiency virus (SHIV); conditions: cited from earlier work
[4] = oral GSK744, humans; cited from earlier work
[5] = Plasma PK of GSK744 in Depo-Provera-treated female rhesus macaques; assay type: in vivo
Method in brief: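 Female Indian rhesus macaques received 30 mg Depo-Provera IM on weeks -3 and 2 and monthly IM injections of long-acting test compound (8 treated, 4 controls), with three intravaginal SHIV162P3 challenges. Plasma drug levels were followed per animal and expressed as multiples of PAIC90. Plasma SHIV RNA was tracked weekly for 24 weeks by real-time RT-PCR (sensitivity 40 copies/mL) to time first vRNA detection.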

[6] = test system: single-cycle recombinant viruses with the integrase-coding regions of FG95 mutants; test: Susceptibility of single-cycle SIV recombinant viruses to GSK744 in TZM-bl cells; assay type: cell-based; conditions: Table S2
HIV = conditions: TDF alone, injection drug users; cited from earlier work

Structure (SMILES) | relative mucosal tissue penetration [1] | metabolizing enzymes (UGT1A1, UGT1A9) | mean cervical T:P ratio ([2]; Depo-Provera-treated female macaques, 50 mg/kg GSK744 LA) | GSK744 concentrations lower on average in cervical tissues than rectal tissues ([2]; Depo-Provera-treated female macaques, 50 mg/kg GSK744 LA monthly) [fold] | mean T:P ratio in unwashed rectal tissues ([2]; Depo-Provera-treated female macaques, 50 mg/kg GSK744 LA, no saline rinse) | Kp ([2]; female, Indian, rhesus monkey, cervical tissue / plasma, intramuscular, 50 mg/kg) | protection ([3]; GSK744 plasma concentrations >3x PAIC90) [%] | efficacy ([3]; GSK744 plasma concentrations ≥1x PAIC90) [%] | apparent terminal half-life (t1/2) [4] | plasma GSK744 concentration at first vRNA detection relative to PAIC90 ([5]; macaque FG95) [x PAIC90] | plasma GSK744 concentration at the time of challenges relative to PAIC90 ([5]; macaque FG95, three challenges) | plasma GSK744 concentration at first vRNA detection relative to PAIC90 ([5]; macaque FM26) | plasma GSK744 concentration at the time of challenges relative to PAIC90 ([5]; macaque FM26, three challenges) | viral susceptibility to GSK744 ([6]; integrase E198G mutation (FG95, week 20)) | susceptibility to GSK744 in vitro ([6]; integrase P142S, I210V mutations (FG95, week 11)) | reduced HIV infection (HIV) [%]
C[C@H]1CO[C@@H]2Cn3cc(C(=O)NCc4ccc(F)cc4F)c(=O)c(O)c3C(=O)N12 [GSK744] | penetrates cervical tissue slightly more efficiently than rectal tissue | primarily by UGT1A1, with some involvement from UGT1A9 | 0.09 (range: below detection to 0.20) | 5 | 0.37 (range: 0.15 to 1.13) | ~0.1 | 100 | 97 | approximately 40 hours | < 1 | 13.3–18.4 x PAIC90 | ≈ 2.2 x PAIC90 | 12.4–18.1 X PAIC90 | did not decrease viral susceptibility | did not decrease susceptibility | –
CC(C)OC(=O)OCOP(=O)(CO[C@H](C)Cn1cnc2c(N)ncnc21)OCOC(=O)OC(C)C [TDF, tenofovir disoproxil fumarate] | – | – | – | – | – | – | – | – | – | – | – | – | – | – | – | 49
